In data set [1] the test system is Mus musculus. Briefly: Analgesic activity against acetic acid induced mouse model assessed as number of writhes at 5 mg/kg, po measured after 30 mins by abdominal constriction test. In kind it is functional. As to conditions: 0.5 h.
For data set [2], the system named is Mus musculus. The experiment in a line: Analgesic activity against acetic acid induced mouse model assessed as number of writhes at 10 mg/kg, po measured after 30 mins by abdominal constriction test. In kind it is functional. As to conditions: 0.5 h. Put shortly:
(§1)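 Mice were dosed orally, with carboxymethylcellulose (CMC) as vehicle, 30 min before an acetic acid (0.6%) challenge. Abdominal constrictions (writhes) were counted. Values are means of at least seven mice, and percent writhing reduction is relative to vehicle-treated mice. Statistics were P<0.05 and P<0.01 versus vehicle.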

In data set [3] the test system is Mus musculus. Briefly: Analgesic activity against acetic acid induced mouse model assessed as reduction in writhing at 5 mg/kg, po by abdominal constriction test. In kind it is functional. Also noted: scale not given: the % may be the effect or the level left. (In writhing tests, fewer writhes than in controls are read as antinociception.)
For data set [4], the system named is Aorta. The experiment in a line: Vasorelaxant activity in KCl induced normotensive Wistar rat endothelium-denuded aortic rings contraction assessed as maximal vasorelaxing response at 10 uM relative to control. The data set is classed as functional. The method in brief: (§2)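 Rat aortic rings were precontracted with KCl. Vasorelaxing efficacy (Emax) is the % reversal of the KCl-induced vasoconstriction. Potency is pIC50, the −log of the molar concentration giving 50% of Emax. ODQ was used to check for NO dependence.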

The test system of data set [5] is Mus musculus. Briefly: Analgesic activity against acetic acid induced mouse model assessed as reduction in writhing at 40 mg/kg, po by abdominal constriction test. The data set is classed as functional. Also noted: scale not given: the % may be the effect or the level left. The method in brief: as §1
For data set [6], the system named is Aorta. Briefly: Vasorelaxant activity in KCl induced normotensive Wistar rat endothelium-denuded aortic rings contraction assessed as decrease in contractile tone. In kind it is functional, tissue-based. The method in brief: as §2
Data set [7] concerns Mus musculus. Briefly: Analgesic activity against acetic acid induced mouse model assessed as reduction in writhing at 10 mg/kg, po by abdominal constriction test. The data set is classed as functional. More on the design: scale not given: the % may be the effect or the level left. Put shortly: as §1
The subject of data set [8] is Mus musculus. The experiment in a line: Analgesic activity against acetic acid induced mouse model assessed as reduction in writhing at 20 mg/kg, po by abdominal constriction test. In kind it is functional. Also noted: scale not given: the % may be the effect or the level left. Put shortly: as §1
Data set [9] relates to Mus musculus. The experiment in a line: Analgesic activity against acetic acid induced mouse model assessed as number of writhes at 40 mg/kg, po measured after 30 mins by abdominal constriction test. The data set is classed as functional. As to conditions: 0.5 h. The method in brief: as §1
For data set [10], the target named is T1, Prostaglandin G/H synthase 1 (Ovis aries, UniProt P05979).
T1 sequence (P05979 whole entry): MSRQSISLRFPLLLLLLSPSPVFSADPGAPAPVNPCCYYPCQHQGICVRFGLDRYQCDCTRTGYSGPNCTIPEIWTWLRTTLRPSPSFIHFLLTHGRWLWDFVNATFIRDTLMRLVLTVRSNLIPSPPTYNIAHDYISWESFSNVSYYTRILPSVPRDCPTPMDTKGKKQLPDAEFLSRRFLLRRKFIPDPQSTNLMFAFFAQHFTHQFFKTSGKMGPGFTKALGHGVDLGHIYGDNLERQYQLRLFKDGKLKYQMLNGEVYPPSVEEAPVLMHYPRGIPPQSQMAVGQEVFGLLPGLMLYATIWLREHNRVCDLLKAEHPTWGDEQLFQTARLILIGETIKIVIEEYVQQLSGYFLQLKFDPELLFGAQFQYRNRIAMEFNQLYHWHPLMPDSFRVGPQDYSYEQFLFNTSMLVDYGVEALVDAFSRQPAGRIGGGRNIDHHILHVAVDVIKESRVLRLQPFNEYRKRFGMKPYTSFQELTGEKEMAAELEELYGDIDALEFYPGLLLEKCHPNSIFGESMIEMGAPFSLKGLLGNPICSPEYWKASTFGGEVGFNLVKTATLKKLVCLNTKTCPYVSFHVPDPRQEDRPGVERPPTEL
The experiment in a line: Inhibition of ovine COX-1 assessed as […] production using arachidonic acid as substrate preincubated for 10 mins followed by substrate addition and measured after 2 mins by enzyme immunoassay. Put shortly: (§3)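 PGE2 production was measured with test compound and compared with control samples to give % inhibition. Values are means of n = 3 experiments. IC50 was obtained by fitting a sigmoidal dose–response equation with variable slope.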

In data set [11] the test system is Mus musculus. Briefly: Analgesic activity against acetic acid induced mouse model assessed as number of writhes at 20 mg/kg, po measured after 30 mins by abdominal constriction test. The data set is classed as functional. The note with it: 0.5 h. Put shortly:
as §1

The target in data set [12] is T2, Prostaglandin G/H synthase 2 (Homo sapiens) (UniProt P35354).
T2 sequence (whole entry): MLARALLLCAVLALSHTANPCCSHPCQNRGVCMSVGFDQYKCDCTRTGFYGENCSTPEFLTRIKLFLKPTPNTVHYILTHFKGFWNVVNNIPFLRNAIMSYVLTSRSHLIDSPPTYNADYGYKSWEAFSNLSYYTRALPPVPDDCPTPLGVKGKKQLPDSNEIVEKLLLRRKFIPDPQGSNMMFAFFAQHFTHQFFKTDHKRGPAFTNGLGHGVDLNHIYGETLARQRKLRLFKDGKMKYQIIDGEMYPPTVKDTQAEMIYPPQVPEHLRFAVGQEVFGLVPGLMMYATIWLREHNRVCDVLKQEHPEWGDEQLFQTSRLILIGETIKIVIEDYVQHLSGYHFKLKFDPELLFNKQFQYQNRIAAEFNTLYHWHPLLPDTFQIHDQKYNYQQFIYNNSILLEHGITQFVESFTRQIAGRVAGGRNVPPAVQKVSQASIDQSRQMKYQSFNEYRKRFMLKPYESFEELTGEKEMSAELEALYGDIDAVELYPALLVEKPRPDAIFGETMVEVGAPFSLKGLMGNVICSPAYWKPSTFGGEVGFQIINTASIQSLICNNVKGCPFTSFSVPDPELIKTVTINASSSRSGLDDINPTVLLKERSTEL
Briefly: Inhibition of human recombinant COX-2 assessed as […] production at 10 uM using arachidonic acid as substrate preincubated for 10 mins followed by substrate addition and measured after 2 mins by enzyme immunoassay relative to control. The note with it: time 12.0 min. Put shortly:
as §3

Data set [13] relates to Liver. Briefly: NO releasing activity in rat liver homogenate assessed as nitrate formation measured after 120 mins. The note with it: tissue homogenate, 2 h. The data set is classed as ADME, tissue-based. Put shortly:
(§4)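 Compounds were incubated in rat liver homogenate. Inorganic nitrite and nitrate, the stable NO metabolites, were quantified over time, with the reading taken at 120 min of incubation.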

In data set [14] the test system is Liver. The experiment in a line: NO releasing activity in rat liver homogenate assessed as nitrite formation measured after 120 mins. In kind it is ADME, tissue-based. As to conditions: tissue homogenate, 2 h. Put shortly: as §4
Data set [15] relates to Mus musculus. The experiment in a line: Analgesic activity against acetic acid induced mouse model assessed as number of writhes at 1 mg/kg, po measured after 30 mins by abdominal constriction test. In kind it is functional. As to conditions: 0.5 h. Put shortly: as §1
Data set [16] relates to Mus musculus. The experiment in a line: Analgesic activity against acetic acid induced mouse model assessed as reduction in writhing at 1 mg/kg, po by abdominal constriction test. In kind it is functional. Also noted: scale not given: the % may be the effect or the level left. The method in brief: as §1
Data set [17] concerns Mus musculus. Briefly: Analgesic activity against acetic acid induced mouse model assessed as number of writhes at 3 mg/kg, po measured after 30 mins by abdominal constriction test. The data set is classed as functional. The note with it: 0.5 h. The method in brief:
as §1

The subject of data set [18] is Mus musculus. Briefly: Analgesic activity against acetic acid induced mouse model assessed as reduction in writhing at 3 mg/kg, po by abdominal constriction test. The data set is classed as functional. More on the design: scale not given: the % may be the effect or the level left. The method in brief:
as §1

The structures appear in SMILES notation.

As for `Cc1c(CC(=O)NCCO[N+](=O)[O-])cc(-c2ccc(S(N)(=O)=O)cc2)n1-c1ccc(F)cc1`, the Activity in the data set on Mus musculus [1] stood at 26.7; in the data set with Mus musculus [2] it was 18.5; with Mus musculus [3] it was 20.5%; in the data set with Mus musculus [5], 50.3%; with Mus musculus [7], 44.9%; in the data set on Mus musculus [8], 53%. Also, the Activity in the data set with Mus musculus [9] is 16.7; in the data set with Mus musculus [11] it was 15.8. For the same compound, in the data set on Aorta [4], the maximal effect (Emax) (in general, the size of the effect at its maximum, as opposed to the concentration needed) at 10 µM amounted to 74.9%. Further, the concentration for half-maximal inhibition (IC50) (as a rule, the concentration that inhibits the measured activity by half) with Aorta [6] was 1.51 µM; in data set [10], above 10 µM. Moreover, in data set [12], the inhibition (in general, the drop in the measured response relative to a control, in per cent) came to 16%.

For `Cc1c(CC(=O)NCCO)cc(-c2ccc(S(N)(=O)=O)cc2)n1-c1cccc(F)c1`, the inhibition in data set [12] amounted to 15%.

As for `COc1ccc2cc([C@H](C)C(=O)OCCCCO[N+](=O)[O-])ccc2c1` [NAPROXCINOD], the values for the Activity in the data set on Liver [13] and with Liver [14] were 340.1 µM and 28 µM, respectively.

With `Cc1c(CC(=O)NCCO)cc(-c2ccc(S(N)(=O)=O)cc2)n1-c1ccc(F)cc1`, the inhibition in data set [12] was 18%.

For `Cc1c(CC(=O)NCCO[N+](=O)[O-])cc(-c2ccc(S(N)(=O)=O)cc2)n1-c1cccc(F)c1`, the Activity in the data set on Mus musculus [2] was 16.7; with Mus musculus [7], 50.3%; in the data set on Mus musculus [15] it was 21.8; in the data set on Mus musculus [16], 35.1%; in the data set on Mus musculus [17] it was 19.4; in the data set on Mus musculus [18] it was 42.3%. Further, the Emax at 10 µM in the data set with Aorta [4] amounted to 67.5%. For the same compound, the results for the IC50 (in the data set on Aorta [6]; in [10]) were 3.24 µM and above 10 µM, respectively. In addition, in [12], the inhibition came to 45%.

The values are drawn from ChEMBL document CHEMBL5126501, “Therapeutic potential for coxibs-nitric oxide releasing hybrids in cystic fibrosis” (Eur J Med Chem, 2021).
